Paper PMC10809365 (ACS Omega, 2024)
Entries after “also recorded” stand apart in the source; their conditions may differ. Blank lines part the entries; values can stand above or below the compound they belong to.

Key:
[1] = biological target: AbDapE-SeMet (Acinetobacter baumannii, UniProt A3M8H2); test: Thermal shift assay, AbDapE-SeMet; assay type: binding; settings: 6 μM AbDapE-SeMet + 10× dye
In short: (§1)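 SYPRO Orange thermal melt at 10× dye in 50 mM HEPES pH 7.5, 10 µL triplicates. Protein is 16 µM for native AbDapE and 6 µM for SeMet AbDapE, with DMSO kept below 5%. Tm comes from the negative first derivative of the melting curves, further differentiated to the third derivative. Ki is calculated from Tm plotted against log[test compound] using a derived van't Hoff equation.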

[2] = biological target: T1, HiDapE (Haemophilus influenzae, UniProt P44514); settings: read-out: HiDapE IC50 (sulfate); previously published enzyme inhibition; cited from earlier work
T1 sequence (P44514 1-377): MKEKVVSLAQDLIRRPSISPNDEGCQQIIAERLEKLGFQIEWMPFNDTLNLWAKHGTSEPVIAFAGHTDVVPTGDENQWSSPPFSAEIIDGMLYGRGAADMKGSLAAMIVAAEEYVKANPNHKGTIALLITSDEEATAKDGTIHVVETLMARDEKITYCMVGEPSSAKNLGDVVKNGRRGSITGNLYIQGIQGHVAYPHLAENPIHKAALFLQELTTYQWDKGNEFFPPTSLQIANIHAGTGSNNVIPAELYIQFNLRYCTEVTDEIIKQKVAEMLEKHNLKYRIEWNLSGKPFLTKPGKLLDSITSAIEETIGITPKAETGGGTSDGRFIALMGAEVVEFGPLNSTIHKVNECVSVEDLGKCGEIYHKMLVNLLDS

[3] = biological target: T2, AbDapE (Acinetobacter baumannii, UniProt A3M8H2); test: Thermal shift assay, AbDapE native; assay type: binding; settings: for Tm1 AbDapE / Tm2 AbDapE: 16 μM AbDapE + 10× dye
In short: as §1

[4] = biological target: T2, AbDapE; test: DapE ninhydrin enzyme inhibition assay, AbDapE; assay type: biochemical; settings: for Mode of inhibition of AbDapE: kinetic assays, modified ninhydrin assay; for Inhibition of AbDapE (in words): tested at 100 μM
In short: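 Purified His-tag-cleaved AbDapE at 8 nM final in 50 mM HEPES pH 7.5, 30 °C. Test compound (DMSO, 5% final) is preincubated with enzyme for 10 min before 2 mM N6-methyl-L,L-SDAP. After 10 min, heat to 100 °C for 1 min, chill, add 2% ninhydrin, 80 °C for 15 min, then read A570.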

[5] = biological target: T1, HiDapE; test: Thermal shift assay, HiDapE; assay type: binding; settings: for Effect on stability (Tm) of HiDapE, in words: thermal shift assays
[6] = tested on: DapE; settings: DapE from E. faecium and E. coli studied; cited from earlier work
[7] = 0.001 mM Li2SO4, 200 nM HiDapE + 10× dye
[8] = 0.005 mM Li2SO4, 200 nM HiDapE + 10× dye
[9] = 0.1 mM Li2SO4, 200 nM HiDapE + 10× dye
[10] = 0.5 mM Li2SO4, 200 nM HiDapE + 10× dye
[11] = 1 mM Li2SO4, 200 nM HiDapE + 10× dye
[12] = 5 mM Li2SO4, 200 nM HiDapE + 10× dye
[13] = 10 mM Li2SO4, 200 nM HiDapE + 10× dye
[14] = 30 mM Li2SO4, 200 nM HiDapE + 10× dye
[15] = 50 mM Li2SO4, 200 nM HiDapE + 10× dye
[16] = 60 mM Li2SO4, 200 nM HiDapE + 10× dye
[17] = 70 mM Li2SO4, 200 nM HiDapE + 10× dye
[18] = 0.005 μM captopril, 200 nM HiDapE + 10× dye
[19] = 0.05 μM captopril, 200 nM HiDapE + 10× dye
[20] = 0.1 μM captopril, 200 nM HiDapE + 10× dye
[21] = 0.5 μM captopril, 200 nM HiDapE + 10× dye
[22] = 0.8 μM captopril, 200 nM HiDapE + 10× dye
[23] = 1 μM captopril, 200 nM HiDapE + 10× dye
[24] = 3 μM captopril, 200 nM HiDapE + 10× dye
[25] = 5 μM captopril, 200 nM HiDapE + 10× dye
[26] = 10 μM captopril, 200 nM HiDapE + 10× dye

T2 sequence (A3M8H2 whole entry): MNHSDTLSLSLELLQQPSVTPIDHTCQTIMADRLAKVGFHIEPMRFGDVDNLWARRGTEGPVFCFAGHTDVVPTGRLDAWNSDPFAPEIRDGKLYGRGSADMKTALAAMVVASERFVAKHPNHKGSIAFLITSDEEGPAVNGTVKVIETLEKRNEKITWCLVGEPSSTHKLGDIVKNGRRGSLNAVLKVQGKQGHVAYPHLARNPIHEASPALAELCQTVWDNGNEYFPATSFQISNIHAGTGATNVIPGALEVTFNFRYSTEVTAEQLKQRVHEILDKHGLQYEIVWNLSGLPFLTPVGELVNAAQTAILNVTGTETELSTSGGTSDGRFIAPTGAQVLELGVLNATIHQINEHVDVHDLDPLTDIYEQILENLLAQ
Chain of AbDapE-SeMet (A3M8H2 whole entry): as above

Tm AbDapE-SeMet ([1]; 0.001 mM Li2SO4): 64.2 ± 0.7 °C | Tm AbDapE-SeMet ([1]; 0.005 mM Li2SO4): 64.1 ± 0.3 °C | Tm AbDapE-SeMet ([1]; 0.1 mM Li2SO4): 64.0 ± 0.2 °C | Tm AbDapE-SeMet ([1]; 0.5 mM Li2SO4): 64.9 ± 0.1 °C | Tm AbDapE-SeMet ([1]; 1 mM Li2SO4): 64.7 ± 0.5 °C | Tm AbDapE-SeMet ([1]; 5 mM Li2SO4): 65.2 ± 0.1 °C | Tm AbDapE-SeMet ([1]; 10 mM Li2SO4): 65.0 ± 0.3 °C | Tm AbDapE-SeMet ([1]; 50 mM Li2SO4): 63.1 ± 0.1 °C | Tm AbDapE-SeMet ([1]; 70 mM Li2SO4): 61.8 ± 0.1 °C | Tm1 AbDapE ([3]; 0.001 mM Li2SO4): 41.4 ± 0.1 °C | Tm2 AbDapE ([3]; 0.001 mM Li2SO4): 63.1 ± 0.1 °C | Tm1 AbDapE ([3]; 0.005 mM Li2SO4): 41.8 ± 0.2 °C | Tm2 AbDapE ([3]; 0.005 mM Li2SO4): 62.8 ± 0.2 °C | Tm1 AbDapE ([3]; 0.1 mM Li2SO4): 41.6 ± 0.1 °C | Tm2 AbDapE ([3]; 0.1 mM Li2SO4): 62.2 ± 0.1 °C | Tm1 AbDapE ([3]; 0.5 mM Li2SO4): 41.7 ± 0.1 °C | Tm2 AbDapE ([3]; 0.5 mM Li2SO4): 63.1 ± 0.1 °C | Tm1 AbDapE ([3]; 1 mM Li2SO4): 41.3 ± 0.1 °C | Tm2 AbDapE ([3]; 1 mM Li2SO4): 63.0 ± 0.1 °C | Tm1 AbDapE ([3]; 5 mM Li2SO4): 41.6 ± 0.1 °C | Tm2 AbDapE ([3]; 5 mM Li2SO4): 61.5 ± 0.2 °C | Tm1 AbDapE ([3]; 10 mM Li2SO4): 41.5 ± 0.1 °C | Tm2 AbDapE ([3]; 10 mM Li2SO4): 60.4 ± 0.1 °C | Tm1 AbDapE ([3]; 30 mM Li2SO4): 42.2 ± 0.2 °C | Tm2 AbDapE ([3]; 30 mM Li2SO4): 59.1 ± 0.2 °C | Tm1 AbDapE ([3]; 50 mM Li2SO4): 42.1 ± 0.1 °C | Tm2 AbDapE ([3]; 50 mM Li2SO4): 58.3 ± 0.1 °C | Tm1 AbDapE ([3]; 60 mM Li2SO4): 42.4 ± 0.2 °C | Tm2 AbDapE ([3]; 60 mM Li2SO4): 57.5 ± 0.1 °C | Tm1 AbDapE ([3]; 70 mM Li2SO4): 42.4 ± 0.3 °C | Tm2 AbDapE ([3]; 70 mM Li2SO4): 56.7 ± 0.2 °C | Mode of inhibition of AbDapE [4]: competitive inhibitors | Tm1 HiDapE [5, 7]: 51.7 ± 0.3 °C | Tm2 HiDapE [5, 7]: 75.6 ± 0.3 °C | Tm1 HiDapE [5, 8]: 51.4 ± 0.2 °C | Tm2 HiDapE [5, 8]: 76.2 ± 0.5 °C | Tm1 HiDapE [5, 9]: 52.7 ± 0.4 °C | Tm2 HiDapE [5, 9]: 76.1 ± 0.6 °C | Tm1 HiDapE [5, 10]: 51.2 ± 0.7 °C | Tm2 HiDapE [5, 10]: 78.3 ± 0.1 °C | Tm1 HiDapE [5, 11]: 50.7 ± 0.2 °C | Tm2 HiDapE [5, 11]: 77.8 ± 0.1 °C | Tm1 HiDapE [5, 12]: 51.2 ± 0.6 °C | Tm2 HiDapE [5, 12]: 77.7 ± 0.1 °C | Tm1 HiDapE [5, 13]: 51.2 ± 0.6 °C | Tm2 HiDapE [5, 13]: 77.4 ± 0.1 °C | Tm1 HiDapE [5, 14]: 52.6 ± 0.5 °C | Tm2 HiDapE [5, 14]: 74.6 ± 0.3 °C | Tm1 HiDapE [5, 15]: 53.3 ± 0.5 °C | Tm2 HiDapE [5, 15]: 75.9 ± 0.1 °C | Tm1 HiDapE [5, 16]: 53.3 ± 0.3 °C | Tm2 HiDapE [5, 16]: 73.8 ± 0.1 °C | Tm1 HiDapE [5, 17]: 54.4 ± 0.5 °C | Tm2 HiDapE [5, 17]: 76.6 ± 0.1 °C | Ki ([5]; read-out: Ki (HiDapE, thermal shift), Tm vs log [concentration], derived Van't Hoff equation, 200 nM HiDapE + 10× dye): 18.4 mM | Effect on stability (Tm) of HiDapE, in words [5]: stabilize HiDapE
SMILES: O=S(=O)([O-])[O-].[Li+].[Li+] [Lithium sulfate]
IC50 [2]: 13.8 mM

SMILES: Cc1ccccc1C(OCCN(C)C)c1ccccc1 (stereo not shown) [orphenadrine]
Effect on Tm values of DapE, in words [6]: lowering of the Tm values

Inhibition of AbDapE (in words) [4]: did not inhibit AbDapE significantly
SMILES: CC(=O)N1CCc2cc(Cl)c(S(=O)(=O)NCCC(C)C)cc21 [1-acetyl-5-chloro-N-isopentylindoline-6-sulfonamide]
Inhibition of AbDapE (in words) ([4]; listed as indoline sulfonamide): not significantly inhibited; also recorded: did not measurably inhibit

SMILES: CCN(CC)C(=S)SSC(=S)N(CC)CC [disulfiram]
Effect on Tm values of DapE, in words [6]: lowering of the Tm values

Tm AbDapE-SeMet ([1]; 0.005 μM captopril): 65.3 ± 0.2 °C | Tm AbDapE-SeMet ([1]; 0.05 μM captopril): 65.5 ± 0.1 °C | Tm AbDapE-SeMet ([1]; 0.1 μM captopril): 65.3 ± 0.2 °C | Tm AbDapE-SeMet ([1]; 0.5 μM captopril): 65.1 ± 0.1 °C | Tm AbDapE-SeMet ([1]; 0.8 μM captopril): 66.1 ± 0.1 °C | Tm AbDapE-SeMet ([1]; 1 μM captopril): 65.7 ± 0.1 °C | Tm AbDapE-SeMet ([1]; 3 μM captopril): 66.4 ± 0.3 °C | Tm AbDapE-SeMet ([1]; 5 μM captopril): 67.2 ± 0.2 °C | Tm AbDapE-SeMet ([1]; 10 μM captopril): 68.5 ± 0.1 °C | Tm1 AbDapE ([3]; 0.005 μM captopril): 41.9 ± 0.1 °C | Tm2 AbDapE ([3]; 0.005 μM captopril): 62.9 ± 0.1 °C | Tm1 AbDapE ([3]; 0.05 μM captopril): 41.9 ± 0.2 °C | Tm2 AbDapE ([3]; 0.05 μM captopril): 63.3 ± 0.7 °C | Tm1 AbDapE ([3]; 0.1 μM captopril): 41.9 ± 0.1 °C | Tm2 AbDapE ([3]; 0.1 μM captopril): 62.6 ± 0.3 °C | Tm1 AbDapE ([3]; 0.5 μM captopril): 41.9 ± 0.2 °C | Tm2 AbDapE ([3]; 0.5 μM captopril): 63.1 ± 0.4 °C | Tm1 AbDapE ([3]; 0.8 μM captopril): 41.9 ± 0.1 °C | Tm2 AbDapE ([3]; 0.8 μM captopril): 62.3 ± 0.1 °C | Tm1 AbDapE ([3]; 1 μM captopril): 41.7 ± 0.1 °C | Tm2 AbDapE ([3]; 1 μM captopril): 63.4 ± 1.0 °C | Tm1 AbDapE ([3]; 3 μM captopril): 41.7 ± 0.2 °C | Tm2 AbDapE ([3]; 3 μM captopril): 65.1 ± 0.3 °C | Tm1 AbDapE ([3]; 5 μM captopril): 41.4 ± 0.1 °C | Tm2 AbDapE ([3]; 5 μM captopril): 64.1 ± 0.2 °C | Tm1 AbDapE ([3]; 10 μM captopril): 41.1 ± 0.1 °C | Tm2 AbDapE ([3]; 10 μM captopril): 66.6 ± 0.2 °C | Tm1 AbDapE ([3]; 15 μM captopril): 42.0 ± 0.1 °C | Tm2 AbDapE ([3]; 15 μM captopril): 65.5 ± 0.4 °C | Effect on stability of AbDapE, in words ([3]; thermal shift assays): increases the stability | IC50 ([4]; AbDapE IC50, ninhydrin assay, 8 nM enzyme, 2 mM N^6-methyl-L,L-SDAP): 0.0012 mM | Mode of inhibition of AbDapE [4]: competitive inhibitors | Tm1 HiDapE [5, 18]: 51.5 ± 0.1 °C | Tm2 HiDapE [5, 18]: 78.2 ± 0.1 °C | Tm1 HiDapE [5, 19]: 50.2 ± 0.6 °C | Tm2 HiDapE [5, 19]: 78.6 ± 0.1 °C | Tm1 HiDapE [5, 20]: 50.0 ± 0.8 °C | Tm2 HiDapE [5, 20]: 78.1 ± 0.1 °C | Tm1 HiDapE [5, 21]: 50.5 ± 0.1 °C | Tm2 HiDapE [5, 21]: 78.3 ± 0.1 °C | Tm1 HiDapE [5, 22]: 50.3 ± 0.5 °C | Tm2 HiDapE [5, 22]: 77.9 ± 0.1 °C | Tm1 HiDapE [5, 23]: 51.2 ± 0.2 °C | Tm2 HiDapE [5, 23]: 77.8 ± 0.1 °C | Tm1 HiDapE [5, 24]: 52.2 ± 0.1 °C | Tm2 HiDapE [5, 24]: 78.0 ± 0.1 °C | Tm1 HiDapE [5, 25]: 53.2 ± 0.2 °C | Tm2 HiDapE [5, 25]: 77.8 ± 0.1 °C | Tm1 HiDapE [5, 26]: 52.9 ± 0.6 °C | Tm2 HiDapE [5, 26]: 77.9 ± 0.1 °C | Effect on stability (Tm) of HiDapE, in words [5]: stabilize HiDapE
SMILES: C[C@H](CS)C(=O)N1CCC[C@H]1C(=O)O [Captopril]
